Our source for the viability, differential viability (reversal) and inhibition values is PubChem BioAssay.

Active and inactive are the calls of the source.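 Rule for the calls, unless noted: active = viability at or below 10% of carrier control in both of two separate runs; inconclusive = viability at or below 10% in only one of the two runs; inactive = the rest.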

Experiment [1] in a line: reduced viability of SK-BR-3 breast cancer cells – cell-based, 24 h, human, pilot screen (AID 572).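 Note: compound exposure lasted between 18 and 24 h rather than exactly 24 h; 100% = carrier-treated control wells.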 Conditions: SK-BR-3 viability, CellTiter-Glo luminescence, at 10 µM, stronger effect = lower value. A general note: In ATP-based viability assays light output follows the ATP content of the culture.
Experiment [2] is described as follows: HUVEC growth inhibition – cell-based, human, primary screen (AID 575;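 active = viability at or below 30% in both replicate assays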;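 note: 100% = median of untreated cell wells with 0.1% DMSO on each plate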). To be noted: HUVEC proliferation, CellTiter-Glo luminescence, 72 h; at 10 µM; stronger effect = lower value. The procedure, abridged: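 Assay system: Primary human umbilical vein endothelial cells | Quantity: 1250 cells per well | Medium: Supplemented EBM, 2% fetal bovine serum | Detection: CellTiter-Glo luminescence measuring cellular ATP | Read-out: % viability vs DMSO wells | Plate: Collagen-coated 384-well format | Times: 72 h exposure, 37 °C, 5% CO2, 30 min RT equilibration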

The nature of experiment [3]: H69AR cell proliferation blockers – human, duplicate replicates, primary screen (AID 580;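 active = viability at or under a set limit in both replicates, limit being median viability minus 3 SD, cut at about 48% in these data, passing the limit was not always enough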;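 note: 100% = mean luminescence of untreated wells and 0% = no signal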). Conditions: H69AR lung tumor cells viability, ATP luminescence, 72 h; at 10 µM; stronger effect = lower value.
Experiment [4] in a line: MRP1 drug-resistance reversers in H69AR cells – cell-based, doxorubicin co-treatment, pilot screen (AID 601;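 active = viability loss from added drug above about 55%, and viability with drug at most 40%, in both replicates, limit read from the data, passing the limit was not always enough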). To be noted: CellTiter-Glo, 72 h, at 10 µM; for differential viability (reversal): stronger effect = higher value.
Experiment [5] can be described thus: yeast transport mutant growth inhibition pilot in 384-well plates, post-Golgi transport modulator project (AID 636; in the data active = inhibition above about 31%). To be noted: absorbance 615 nm, about 18 h, stronger effect = higher value.
Experiment [6] can be described thus: growth suppression of yeast trafficking mutant, preliminary HTS, modulators of trafficking downstream of Golgi apparatus project, 1536-format plate, OD 615 nm (AID 637; in the data active = inhibition above about 30%). To be noted: yeast transport mutant growth, absorbance 615 nm, 18 h; stronger effect = higher value.
The mark [7] stands for this setting: H69AR cells + 2 uM doxorubicin, measured here: viability with 2 uM doxorubicin, stronger effect = lower value.
[8] abbreviates: H69AR cells, compound alone cytotoxicity.

For `COc1cccc(Nc2nnc(SCC(=O)N3CC(C)OC(C)C3)s2)c1` (stereo unspecified), the viability in experiment [1] is 92% (inactive); in experiment [2] it was 75.3% (inactive); in experiment [3] it was 102% (inactive); in experiment [4] (setting [7]), 99.1%; in experiment [4] (setting [8]) it was 102%. For the same compound, the differential viability (reversal) in experiment [4] (H69AR cells + 2 uM doxorubicin) is 2.69% (inactive). Moreover, the inhibition in experiment [5] is -2.4% (inactive); in experiment [6] it was -0.36% (inactive).
For `C=CCOC(=O)C1=C(C)NC(=O)NC1c1cn(-c2ccccc2)nc1-c1cccs1` (stereo unspecified), the viability is 119% (inactive) in experiment [1]; 81.9% (inactive) in experiment [2]; 91% (inactive) in experiment [3]; 94.7% in experiment [4] (setting [7]); 91% in experiment [4] (setting [8]). Further, in experiment [4] (H69AR cells + 2 uM doxorubicin), the differential viability (reversal) was -3.71% (inactive). The figures for the inhibition in experiment [5] and in experiment [6] were -6.49% (inactive) and 1.09% (inactive), respectively.
On to `O=C(c1ccc(F)cc1)C1CCN(CCn2c(=O)[nH]c3ccccc3c2=O)CC1`, for which the viability was 94% (inactive) in experiment [1]; 89.5% (inactive) in experiment [2]; 96.2% (inactive) in experiment [3]; 94.3% in experiment [4] (setting [7]); 96.2% in experiment [4] (setting [8]). The differential viability (reversal) in experiment [4] (H69AR cells + 2 uM doxorubicin) is 1.93% (inactive). Further, the inhibition in experiment [5] was -2.73% (inactive); in experiment [6], 1.33% (inactive).
Take `Clc1cccc(Cl)c1COc1ccncc1`: the viability is 88% (inactive) in experiment [1]; 91.5% (inactive) in experiment [2]; 97.2% (inactive) in experiment [3]; 94.3% in experiment [4] (setting [7]); 97.2% in experiment [4] (setting [8]). For the same compound, the differential viability (reversal) in experiment [4] (H69AR cells + 2 uM doxorubicin) is 2.84% (inactive). In addition, the inhibition was 0.82% (inactive) in experiment [5] and 27.4% (inactive) in experiment [6].
With `O=C(Nc1ccc(N2CCCC2)cc1)c1cccc(F)c1`, the viability in experiment [1] is 134% (inactive); in experiment [2] it was 51.7% (inactive); in experiment [3] it was 25.8% (active); in experiment [4] (setting [7]), 50.3%; in experiment [4] (setting [8]), 25.8%. The differential viability (reversal) in experiment [4] (H69AR cells + 2 uM doxorubicin) was -24.6% (inactive). Further, the results for the inhibition in experiment [5] and in experiment [6] were -0.78% (inactive) and -0.82% (inactive), respectively.
In the case of `COc1cccc(NC(=O)N(Cc2ccco2)C(C)c2cccs2)c1` (stereo unspecified), the viability in experiment [1] is 92% (inactive); in experiment [2], 88.9% (inactive); in experiment [3], 89.8% (inactive); in experiment [4] (setting [7]) it was 73%; in experiment [4] (setting [8]) it was 89.8%. Also, in experiment [4] (H69AR cells + 2 uM doxorubicin), the differential viability (reversal) was 16.8% (inactive). Also, the inhibition in experiment [5] is -0.52% (inactive); in experiment [6] it was -4.1% (inactive).
`Cc1nc2cc(NC(=O)N3c4ccccc4CC3C)ccc2o1` (stereo unspecified): the viability is 91% (inactive) in experiment [1]; 96.2% (inactive) in experiment [2]; 86.3% (inactive) in experiment [3]; 78.2% in experiment [4] (setting [7]); 86.3% in experiment [4] (setting [8]). In experiment [4] (H69AR cells + 2 uM doxorubicin), the differential viability (reversal) was 8.09% (inactive). Also, the figures for the inhibition in experiment [5] and in experiment [6] were -5.6% (inactive) and -13.4% (inactive), respectively.
As to `Cc1cc(C(=O)N2CCCc3ccccc32)no1`, the viability was 98% (inactive) in experiment [1]; 102% (inactive) in experiment [2]; 105% (inactive) in experiment [3]; 90.3% in experiment [4] (setting [7]); 105% in experiment [4] (setting [8]). Moreover, in experiment [4] (H69AR cells + 2 uM doxorubicin), the differential viability (reversal) was 14.4% (inactive). Also, the inhibition is -2.27% (inactive) in experiment [5] and 1.27% (inactive) in experiment [6].
On to `c1ccc(Cn2nnnc2CN2CCCC2)cc1`, for which the viability was 112% (inactive) in experiment [1]; 101% (inactive) in experiment [2]; 99.4% (inactive) in experiment [3]; 96.5% in experiment [4] (setting [7]); 99.4% in experiment [4] (setting [8]). Also, the differential viability (reversal) in experiment [4] (H69AR cells + 2 uM doxorubicin) was 2.88% (inactive). The inhibition in experiment [5] was -6.3% (inactive); in experiment [6], 0.48% (inactive).
For `Cc1ccc(S(=O)(=O)NCC(=O)OCN2C(=O)c3ccccc3C2=O)cc1`, the viability in experiment [1] is 94% (inactive); in experiment [2] it was 99.6% (inactive); in experiment [3] it was 105% (inactive); in experiment [4] (setting [7]), 115%; in experiment [4] (setting [8]) it was 105%. The differential viability (reversal) in experiment [4] (H69AR cells + 2 uM doxorubicin) was -10.3% (inactive). Besides, the inhibition in experiment [5] was -2.73% (inactive); in experiment [6], 0.16% (inactive).
For the compound `C=CCN1C(=O)C2(/C(=C(\O)c3ccc4c(c3)OCCO4)C(=O)C(=O)N2CCCOC)c2ccccc21` (stereo unspecified), the viability was 109% (inactive) in experiment [1]; 96.6% (inactive) in experiment [2]; 95.9% (inactive) in experiment [3]; 84.7% in experiment [4] (setting [7]); 95.9% in experiment [4] (setting [8]). Further, the differential viability (reversal) in experiment [4] (H69AR cells + 2 uM doxorubicin) was 11.2% (inactive). Moreover, the inhibition in experiment [5] was -8.36% (inactive); in experiment [6] it was 0.48% (inactive).
With `CCn1nnnc1SCC(=O)Nc1nc(-c2cccs2)cs1`, the viability is 110% (inactive) in experiment [1]; 83.8% (inactive) in experiment [2]; 86.5% (inactive) in experiment [3]; 68.3% in experiment [4] (setting [7]); 86.5% in experiment [4] (setting [8]). The differential viability (reversal) in experiment [4] (H69AR cells + 2 uM doxorubicin) was 18.2% (inactive). The figures for the inhibition in experiment [5] and in experiment [6] were -11% (inactive) and 3.87% (inactive), respectively.

What is called viability is a read-out of living cells in per cent, often relative to untreated cells. What is called inhibition is the change of the read-out against control, counted positive when it falls.
